Source: PubChem
This is a sample that favours compounds with a hit; in the whole collection about 2.1% have one here.
AF4-AF9 inh: inhibitors of human MLL-AF4/AF9 interaction. AlphaScreen, biotin-AF4 peptide binding to FLAG-AF9. AID 651704. P42568. actives 0.47% (n = 350,000). inhibition, % at 10 µM;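 active = every replicate reaching a set inhibition limit, whatever the replicate mean, cut at about 25% in these data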;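 also: 0% = plate neutral control median and 100% = total signal loss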
Target sequence (P42568 whole entry, looked up): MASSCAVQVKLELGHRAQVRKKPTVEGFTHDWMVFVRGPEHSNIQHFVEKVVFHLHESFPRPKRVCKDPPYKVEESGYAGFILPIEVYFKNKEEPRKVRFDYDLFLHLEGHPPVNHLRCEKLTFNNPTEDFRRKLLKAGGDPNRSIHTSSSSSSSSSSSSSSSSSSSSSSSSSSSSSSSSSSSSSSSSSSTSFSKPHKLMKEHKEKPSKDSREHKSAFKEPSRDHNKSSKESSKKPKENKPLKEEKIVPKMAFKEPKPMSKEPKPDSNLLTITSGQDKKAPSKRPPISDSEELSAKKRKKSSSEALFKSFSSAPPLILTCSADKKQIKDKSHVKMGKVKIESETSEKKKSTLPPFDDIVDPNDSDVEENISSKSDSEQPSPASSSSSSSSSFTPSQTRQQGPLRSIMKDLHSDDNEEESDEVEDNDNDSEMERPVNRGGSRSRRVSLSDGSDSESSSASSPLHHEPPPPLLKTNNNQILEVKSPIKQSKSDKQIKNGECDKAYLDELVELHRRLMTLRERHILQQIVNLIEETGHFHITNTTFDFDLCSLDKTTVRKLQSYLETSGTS
Xi reactivation: X-chromosome reactivation activator; XiGFP mouse fibroblasts, % GFP-positive cells imaging, 3 d; cells co-treated with 5-aza-dC sensitizer; scaled so ellipticine positive control = 100%; activation, % at 7.58 µM; actives 0.055% (n = 360,000); AID 743238;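 active = mean normalized replicate activation at least 10% and every replicate at or above 10%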;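 also: 0% = median of on-plate neutral control wells and 100% = ellipticine 6 µM median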
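System: 68-5-11 XiGFP fibroblast line; Timing: 3 days compound exposure; Compound dosing: one concentration, pinned; Benchmarks: positive control ellipticine, 6 µM final; Buffer or medium: DMEM containing 5-aza-dC.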
GSIS activator: GLuc luminescence reporter in INS-1E cells, primary screen for activators of glucose-dependent secretion of insulin; INS-1E GLuc reporter insulin secretion, 2-3 h; activation, % at 16.6 µM; actives 0.61% (n = 370,000); AID 743287;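 active = lowest replicate activation of at least 40%, so every replicate reaches that level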;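 also: 0% = median of neutral control wells and 100% = median of IBMX positive control wells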
PGC1a acetyl inh: PGC1a acetylation modulation, inhibitor mode | U2OS PGC1a acetylation, AlphaScreen anti-acetyl-lysine; with virally co-expressed GCN5 acetyltransferase | inhibition, % at 15.6 µM | actives 0.17% (n = 350,000) | AID 651687;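 active = every replicate shows inhibition of at least 40%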;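 also: 0% = neutral control wells and 100% = positive control wells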
PAX8 reporter: lowers PAX8-driven luciferase in RMG-I cells; RMG-I TPO-luciferase reporter, SteadyGlo, 24 h; inhibition, % at 12.6 µM; actives 1.2% (n = 360,000); AID 652154;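 active = mean replicate inhibition at least 60% with every replicate also reaching 60%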;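 also: luciferase light reporting Pax8 driven TPO promoter activity; plate controls were median of neutral control wells for no effect and mitoxantrone controls for full effect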
EWS-Fli block: EWS/Fli transcriptional activity inhibition | A673 NR0B1-luciferase reporter, viability-normalised | inhibition, % at 12.6 µM | actives 0.67% (n = 350,000) | AID 651661;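 active = mean inhibition of at least 50% after viability correction, with every replicate also passing that limit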;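 also: firefly luciferase signal divided by Alamar Blue viability fluorescence both relative to DMSO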
Numbers without * were called inactive; ? = inconclusive; nt = no result given.

SMILES	AF4-AF9 inh	Xi reactivation	GSIS activator	PGC1a acetyl inh	PAX8 reporter	EWS-Fli block
C[C@@H]1CCCCO[C@H](CN(C)S(=O)(=O)c2ccc(Cl)cc2)[C@H](C)CN([C@H](C)CO)C(=O)c2cc(N(C)C)ccc2O1	7	-1	-15	-13	68*	9
CC(=O)NC(c1ccccc1)c1cc(Cl)c2cccnc2c1O (centres undefined)	1	0	16	nt	85*	21
C[C@@H]1CN([C@@H](C)CO)C(=O)c2cc(C3=CCCCC3)cnc2O[C@H]1CN(C)C(=O)CN1CCOCC1	-5	1	22	-2	nt	-9
COC(=O)C1CCCCN1C(=O)c1cc(COc2cccc3cccnc23)on1 (centres undefined)	0	0	5	7	3	-9
COC(=O)[C@]12C[C@H](CC(=O)NCc3ccc(OC)c(OC)c3)C(=O)N(Cc3ccc4c(c3)OCO4)C1=C[C@H](C(C)(C)C)O[C@@H]2C	4	0	nt	nt	79*	1
COC(=O)C[C@H]1CC[C@@H]2[C@H](COc3ccc(NC(=O)Nc4cccc(F)c4)cc3C(=O)N2C)O1	1	0	-7	2	2	1
COc1ccc(/C=N/NC(=O)Cn2nnc3ccccc32)cc1OC	3	0	70*	nt	-6	-5
CNC[C@@H]1Oc2ccc(NS(=O)(=O)c3ccc(OC)cc3)cc2CC(=O)N([C@H](C)CO)C[C@H]1C	-2	0	-6	-2	6	2
C(=C\c1ccc(C2[C@@H]3CN(Cc4cccnc4)C[C@H]2N3)cc1)/c1ccccc1 (some centres undefined)	33*	0	-13	-8	-34	5
O=C(NCc1ccccc1)C(c1ccccc1)N(Cc1ccccc1)C(=O)Cc1ccccc1 (centres undefined)	1	nt	nt	nt	79*	71*
COCCNC(=O)CN(C(=O)CCC(=O)Nc1ccccn1)c1cc(C)ccc1C	26*	0	-1	-3	5	18
COc1ccc(OCc2n(CC(=O)OC3CC(C)CCC3C(C)C)c3ccccc3[n+]2C)cc1 (centres undefined)	?	1	271*	-26	99*	53*
O=C1CN(/N=C/c2ccc([N+](=O)[O-])o2)C(=O)N1	25*	0	nt	-28	-3	6
CCCC(=O)N1C[C@@H]2[C@H](c3ccccc31)[C@H](CO)N2C(=O)Nc1ccccc1	-3	0	5	-6	-7	8
O=C(N/N=C/c1c(O)ccc2ccccc12)c1cccnc1	3	0	-22	27	70*	24
Cc1ccc(NC(=O)CN(C)C(=O)Cn2ncc(Cl)c(Cl)c2=O)cc1	-9	2	-6	nt	93*	nt
COC1C=COC2(C)Oc3c(C)c(O)c4c(O)c(c(CN5CCN(C)CC5)c(O)c4c3C2=O)NC(=O)C(C)=CC=CC(C)C(O)C(C)C(O)C(C)C(OC(C)=O)C1C (centres undefined)	0	0	nt	3	-4	-8
O=C(COC(=O)c1ccccc1C(=O)c1ccc(Cl)c([N+](=O)[O-])c1)NC1CC1	0	1	15	-94	33	63*
COc1ccc(/C=N/NC(=O)C(C)n2nnc3ccccc32)cc1OC (centres undefined)	nt	nt	nt	9	nt	nt
Cc1cccc(S(=O)(=O)N2CC[C@H]3[C@@H](CO)N(C)c4ccc(-c5ccc(C#N)cc5)cc4[C@H]32)c1	-9	0	17	-4	-22	1
C[C@H]1CCCCO[C@H](CN(C)S(=O)(=O)c2ccc(Cl)cc2)[C@@H](C)CN([C@@H](C)CO)C(=O)c2cc(NC(=O)NC3CCCCC3)ccc2O1	1	-1	-6	2	3	2
CN(c1ccc(C(=O)N2CCN(Cc3ccccc3)CC2)cc1)S(=O)(=O)c1ccccc1	1	0	56*	1	-5	16
COc1cc(C(Nc2ccccn2)c2ccc3ccc(C)nc3c2O)cc(OC)c1O (centres undefined)	nt	nt	-1	-33	nt	nt
CSc1ccc(S(=O)(=O)N2c3ccccc3CC2C)cc1 (centres undefined)	-5	0	-31	-20	44	51*
C[C@@H](c1ccccc1)N1C[C@H]2CCCN2c2cc(Br)ccc2S1(=O)=O	0	0	3	-15	36	63*
SMILES	AF4-AF9 inh	Xi reactivation	GSIS activator	PGC1a acetyl inh	PAX8 reporter	EWS-Fli block
CC(C)(C)c1ccc(C(=O)CC(=O)c2cc(Cl)ccc2O)cc1	nt	nt	nt	6	nt	nt
COc1cc(/C=C2\CCC/C(=C\c3ccc(O)c(OC)c3)C2=O)ccc1O	8	0	15	28	35	77*
O=C(CN(c1ccc(Br)cc1)S(=O)(=O)c1ccc(Cl)c([N+](=O)[O-])c1)NCCc1ccccc1	-2	0	8	8	-11	13
COC(=O)c1ccc(CN2CC(=O)N3[C@H](CO)[C@H](c4ccc(-c5ccccc5)cc4)[C@H]3C2)cc1	nt	0	-21	nt	nt	nt
Cc1noc(C)c1S(=O)(=O)Nc1ccc2c(c1)C(=O)N([C@H](C)CO)C[C@@H](C)[C@H](CN(C)Cc1ccc(C(F)(F)F)cc1)OCCCC[C@H](C)O2	3	0	-22	13	72*	nt
CCCCN(C=O)c1c(CC)nc2ccc(C(=O)Nc3cc(-c4ccccc4)ccc3OC)cn12	0	0	23	-2	75*	14
CCCC(=O)NC(c1ccc(OC)c(OC)c1)c1cc(Cl)c2cccnc2c1O (centres undefined)	-2	1	3	9	20	10
Cc1ccccc1S(=O)(=O)N1C[C@@H]2N[C@H](C1)C2c1ccc(/C=C/c2ccccc2)cc1 (some centres undefined)	nt	0	6	nt	nt	nt
C[C@@H]1CN([C@@H](C)CO)C(=O)c2cccc(NC(=O)CCCCCC(=O)Nc3ccccc3N)c2O[C@H]1CN(C)Cc1ccc(Oc2ccccc2)cc1	nt	0	13	nt	nt	nt
Oc1c(I)cc(Cl)c2cccnc12	-1	0	nt	21	79*	16
C[C@@H]1CCCCO[C@@H](CN(C)CC2CCCCC2)[C@@H](C)CN([C@@H](C)CO)C(=O)c2cc(NC(=O)Nc3ccccc3)ccc2O1	7	0	-4	10	9	-1
O=C(Nc1cccc(O)c1)C(=O)Nc1ccccn1	2	0	8	nt	67*	8
C[C@H](CO)N1C[C@H](C)[C@H](CN(C)Cc2cccnc2)Oc2cc(/C=C/c3ccccc3)ccc2S1(=O)=O	14	0	4	5	0	6
COc1cccc(C#Cc2ccc3c(c2)[C@H]2[C@H](CCN2C(=O)Cc2ccccc2)[C@@H](CO)N3C)c1	nt	0	-19	nt	nt	nt
C[C@H](CO)N1C[C@H](C)[C@@H](CN(C)Cc2ccc(Oc3ccccc3)cc2)Oc2c(NC(=O)CCCCCC(=O)Nc3ccccc3N)cccc2C1=O	4	1	-50	-20	63*	27
COc1ccc2c3c([nH]c2c1)[C@@H](CO)N(C(=O)C1CCC1)CC31CCN(S(C)(=O)=O)CC1	1	0	-4	nt	-3	-12
COc1ccc2[nH]c3c4c(ccc3c2c1)C(=O)C=CC4=O	1	12*	6	25	58	48
Cc1ccc2nc(C)cc(Nc3ccc([N+](=O)[O-])cc3)c2c1	4	0	12	-11	96*	40
C[C@H](CO)N1C[C@H](C)[C@H](CN(C)C(=O)c2ccccn2)Oc2ncc(-c3ccccc3)cc2C1=O	-9	0	18	6	nt	2
